According to the EternaBench riboswitch data:

System: MS2 coat protein
Experiment: apparent Kd, MS2 coat protein; higher = weaker binding; RNA-MaP array; FMN 200 µM where present
Method in brief: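 In 100 mM Tris-HCl pH 7.5, 80 mM KCl, 4 mM MgCl2, BSA, DTT, yeast tRNA and Tween-20, SNAP-549-labelled MS2 coat protein was titrated from 0.7 or 1.5 nM, doubling to 3 µM, over designs transcribed by stalled E. coli RNA polymerase on Illumina sequencing-chip clusters. This was done first without ligand, then with ligand held constant. After green signal was normalised to red-channel RNA signal and control-cluster median Fmax, the apparent Kd was taken as the median of filtered per-cluster binding-curve fits.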

[1] = designed as: ON switch for flavin mononucleotide, no ligand
[2] = ligand present: flavin mononucleotide, designed as: ON switch for flavin mononucleotide
[3] = designed as: OFF switch for flavin mononucleotide, no ligand
[4] = ligand present: flavin mononucleotide, designed as: OFF switch for flavin mononucleotide

Sequence | apparent Kd [1] [nM] | apparent Kd [2] [nM] | apparent Kd [3] [nM] | apparent Kd [4] [nM]
AUAGAAGACUAGAAGGACCUAGUUGUAUAUUGUCGAGGUAUAUAGUUAGGUAGGAUAUGGGACAUGAGGAUCACCCAUGUCUUG | 8.51 | 7.75 |  | 
AAAAAGUCAGGAUAUGCUUAUAAUAAGAAAAUUAGAGAUAUGCAGAAGGGACAUGAGGAUCACCCAUGUAAAAA |  |  | 35.3 | 37.8
AAAUAAGUUGCAGGAUAUUAUUUAUAAUAUAUAUAAGAAGGGCAACAAACCUCACAUGAGGAUCACCCAUGUACCCAUGCAUCU |  |  | 109 | 44.8
UGUUAAUAUCGAGGAUAUGUCUAGACACAUGAGGAUCACCCAUGUAUGUGUAUAGAAGGCGAUAUUAACAGCAUGUUACAUGCU | 39.9 | 17.5 |  | 
CCUUUAAAGAUCCAAAAUUUCAACAUGAGGAUCACCCAUGUGCAGGAUAUCGUGCCAGUGAUGUACGAGAAGGGCAGACUCUGC |  |  | 119 | 149
UGGUACUAGGGAGGAUAUGGGAAGUUACAUGAGGAUCACCCAUGUUUAAGAAUGCCGAGAGGCAACUAGAAGGCCCUAGUACCU | 31.6 | 6.24 |  | 
GGUUUGGGAGGAUAUGGCUUGUUUGACAUGAGGAUCACCCAUGUAAGUGGAUCUUCCGGGCCAGAAGGCUCGGGCC |  |  | 104 | 188
AUACAUGAGGAUCACCCAUGUAAUUAAUUAACUAGUAAGAUCUAGGAUAUCAGCUCGAAUAGAGCUGAGAAGGAGAUCACAUGU | 34 | 15.4 |  | 
GACAUGAGGAUCACCCAUGUCCAUGCAAGAGUAGUUGAGACCAGAAGGACCUUGCGGAGCGCAGGGUAGGAUAUGGAGCCCUCA | 36.3 | 8.75 |  | 
UCAGUAGAGUCAGGAUAUACGAAAGAAGAUCCUUACAUGAGGAUCACCCAUGUAGAAGGGACUCUACUGUAAGUCGGAAACGAC |  |  | 129 | 192
CGUGUGUGAGGAUAUGACAAUGGUAUCUUCGGAUACCAUUGUCAGAAGGUACAUGAGGAUCACCCAUGUAGAUC |  |  | 37.7 | 70.3
AAUAACAGAGGAUAUACUAUUUUAUGUGUUUAUUGUUUUAAACAUGAGGAUCACCCAUGUAGAAGGCUGAAUAA |  |  | 29.3 | 44.3
UCCGAUGUACAUGAGGAUCACCCAUGUCACAUGCCCGUGACACAGGAUAUCCAGGAUAGGCCAAAGGAGAAGGGUGAUCCGCGG | 64.3 | 94.5 |  | 
UUGGUAUUUGUAGGAUAUCUGUCGCCACCGUGUGGAGAAGGACGAACAUGAGGAUCACCCAUGUAUCAUGGUGUGGGCUUUGCU |  |  | 302 | 317
ACUAUACGAGGAUAUACUGUCGGGCCUCAGACAUAAAUAAGACAUGAGGAUCACCCAUGUAGAAGGCGUUUACU |  |  | 52.6 | 114
GGAUCGAGUGUGAGGAUAUGCUGGUCCUUGGAUCAGCAGAAGGCACAUGAGGAUCACCCAUGUGUUCCCGGUCC |  |  | 48.9 | 577
AUACAUCUUCGAGGAUAUCGGUGAUAAAUUUUACGAGAAGGCGAUGAAAGAUAUAAUCUUAUAUACAUGAGGAUCACCCAUGUU | 26 | 24.1 |  | 
ACAUAGUAAGGAUAUGCUGCUCGUCACUUGCGUGAUGAGUAGCAGAAGGUACAUGAGGAUCACCCAUGUAAAGA |  |  | 30.1 | 20.3
CCAUGGCUGUAAGGAUAUCUCUGACAAAGUCAGAGAGAAGGUACAUGAGGAUCACCCAUGUGAGGAAAACCACAUUUGCCAUGG |  |  | 9.46 | 15.7
GAGCUAUGAGGAUAUGCAUAUAUACGGAUUCGUGUAGUACUACAUGAGGAUCACCCAUGUAGAAGGCGUGGCUG |  |  | 13.4 | 16.7
ACAUGAGGAUCACCCAUGUUCACAUAGGAUAUUGAUUAUAUUGGUUAUAGAAUAGUUAUAAUGCUCAAGAAGGAUGCCAGUUGU | 11 | 8.94 |  | 
UAAUAAUAAUAAUAGCAGUAUUACAUGAGGAUCACCCAUGUAUAGGAUAUCGUCAGGAAUACUGUCGAGAAGGAUACAAACUGC |  |  | 20.7 | 28.7
GUAGGCGACCAGAAGGGUGACAUGAGGAUCACCCAUGUAGAUGUGUUCCCGCUUGGGAGCCGUCCACAGGAUAUGGUUGGUUAU | 49.9 | 74.5 |  | 
GGAUCGAAUGUGAGGAUAUACCUAUGGAAACAUAGGUAGAAGGCACAUGAGGAUCACCCAUGUUCCUACGGUCC |  |  | 92.2 | 577
GACAUACAUGAGGAUCACCCAUGUUCAGAAGGACAAGGAUAUGUGUGGAAACCAUACUAUACAGAAGGUGUCUGUC | 37.6 | 19.9 |  | 
CCUCGGAGUAAGGAUAUCAAUUUGUAGAUAGAUUGAGAAGGUACUACAUGAGGAUCACCCAUGUCCCGUCUCAA |  |  | 14.7 | 16.4
GGGUACAUCGGAGGAUAUCAUGUAAAUACAUGAGGAUCACCCAUGUCGCUGGAGACAUCGGAGAUUGAGAAGGCCGAUGUACCG | 26.6 | 303 |  | 
UUUUUGUGAGGAUAUUAGUAGUAAAUAAAUAAAAUUACUACUGAGAAGGCACAUGAGGAUCACCCAUGUUCCUC |  |  | 33.6 | 254

Sequence | apparent Kd [1] [nM] | apparent Kd [2] [nM] | apparent Kd [3] [nM] | apparent Kd [4] [nM]
GAUAAGGGAGGAUAUACGGAACGGUUUAUGCUCAGUGAGGCACAUGAGGAUCACCCAUGUAGAAGGCCCGACAG |  |  | 28.2 | 120
GUAGCAUUGAGAGGAUAUCCAUAUCCGAAAGGGACAUGAGGAUCACCCAUGUCGCGAAAGCGGUGGGAGAAGGCUCUAUGCUAC | 4.92 | 5.01 |  | 
AUUACAUGAGGAUCACCCAUGUACAGAACGUUUCAUUACAGUGAGGAUAUACGAAAUGUAGGAGCGUAGAAGGCACUGGGUACA | 129 | 40.1 |  | 
CGCAAUAUACAGAAGGAGUUAUUUAGAGGAUUACUAGGAUAUGUUCACAUGAGGAUCACCCAUGUCAUAUUGGGAUUUAUUGCG |  |  | 10 | 10.3
GGAGCUCCCAUUAACAUGAGGAUCACCCAUGUCAAAAGACAUGAGGAUAUGCUACCUAAUUGGUAGCAGAAGGCAUGGAGCUCC | 1160 | 81 |  | 
GCUAGUCAUGUCAGGAUAUGCUGAACCUUGGUUCAGCAGAAGGGACAUGAGGAUCACCCAUGUGCCUAACUAGC |  |  | 42.1 | 402
AUUUAUUAGUAAGGAUAUACUAGCGAUUAGCUUGUAGAAGGUACAGUCUUAUGUAUAACAUGUUAACAUGAGGAUCACCCAUGU | 60.4 | 27.9 |  | 
UAUAUAUAGUAAGGAUAUGUAUAUAUUGUAUAAACAGAAGGUACUGACAUGAGGAUCACCCAUGUUUUAGUGUGGGCAUGUAGA |  |  | 76.5 | 121
AUUAUAUAGAUAGGAUAUAGAAUAUUAUUUUAACAUGAGGAUCACCCAUGUAACCUUAUGUGUAGCUAGAAGGAUCAUUUAUUA |  |  | 80.3 | 113
ACAUGAGGAUCACCCAUGUAGAAUGGAGAAGGUAGAUACUUGUGACUCACCCAUGUACAUAGGACUAAGGAUAUUCUAAUAAUU | 94.4 | 54.2 |  | 
CGCACUAUACAUGAGGAUCACCCAUGUUAACUUUAGCUAUUCAGAAGGCAUAAAUAGAGAUUAAAUGAGGAUAUGAUUAGUGCG | 88.6 | 28.3 |  | 
AUUAUGUCAGGAUAUCAGUAGUAAAAAAAAAAAAUUACUACUGAGAAGGGACAUGAGGAUCACCCAUGUCAAAA |  |  | 23 | 30.6
GUUUGACAUGAGGAUCACCCAUGUGAGGAUAUACGAGUAGCUGCUAGGUAGUUAGUAUGUAGAAGGUGCGUGUU |  |  | 75.6 | 71
UACGAGUCAGGAUAUUGGGCAAUAGCAUUACGGAACGAUCACAAGAAGGGACAUGAGGAUCACCCAUGUUAUAU |  |  | 23.8 | 21.7
UUGGACGUCGUAGGAUAUGUAGGAUAUUCCUACAUGAGGAUCACCCAUGUUGACAUGGGAGAAGGACAGAAGGACGAUGUCCAU | 52.4 | 176 |  | 
UUUUACAUAGGAUAUAGUCUUUUUUACAUGAGGAUCACCCAUGUCUCUCUUUUUUUUUUUCUAGAAGGAUGUUUUU |  |  | 42.9 | 30.9
GCACAUGGCAUAGGAUAUAGAACGAUAGUUGAAAUAGAUUGUUGGAAUUUACUAGAAGGAUGAGACAUGAGGAUCACCCAUGUA | 34.9 | 28.6 |  | 
UUUAGAUUCAGAGGAUAUUGAUGUUGUAUUUUACAAGAAGGCUGAUUGGUUUGAAUUGUUUUUUAACAUGAGGAUCACCCAUGU | 28.5 | 20.7 |  | 
GGUUGUCAAAGACAACCAUAACGAACAUGAGGAUCACCCAUGUAGGAUAUGCUACUCAAAGAGUAGCAGAAGGACAUGUGCCUU |  |  | 37.6 | 326
AGUUAAUGCACAUGAGGAUCACCCAUGUCACUUUAUAGGAGACAGGAUAUGCAUGCCAUCAAUGUGCAGAAGGGUCACCACCGA | 85.6 | 147 |  | 
ACUGAGGACACAGGAUAUCCGGUUAGGGUAAUCGGAGAAGGGUGACGGCAUGUAGGAAGUCACAUGAGGAUCACCCAUGUGAGA | 182 | 83.5 |  | 
UAGACGUUGCAGAAGGUUAUUUUUAUAACGUGCCACUUGACAUGAGGAUCACCCAUGUAAUUGAUGAAGGAUAUGCAACGGUAG |  |  | 6.34 | 5.83
AAGCGAGGGACAGGAUAUGCGGCGAAACUCGCCGCAGAAGGGUCGACAUGAGGAUCACCCAUGUCCUUACGCUCCAAGUAAAGG | 216 | 436 |  | 
CGAUGGCAUGUAGGAUAUCGAGCUCAAAGAGCUCGAGAAGGACAUGAGGAUCACCCAUGUGCUCACAGACAGUGAGCGCUAUCG |  |  | 31.2 | 156
GAAAUAAUGUAAGGAUAUACAUGAGGAUUUCUCGUAGAAGGUACAAGACAUGAGGAUCACCCAUGUGUCGCUCCGUAGAGCGUA | 308 | 299 |  | 
CGAUAUUAUGUCAGGAUAUACAUUGCGAAAGCAAUGUAGAAGGGACAUGAGGAUCACCCAUGUCCUAACUAUCG |  |  | 12.5 | 14.2
GAGGCACAUGAGGAUCACCCAUGUGGGUAGAACAUAGGAUAUCACCAACAAAUUACCCGGUGAGAAGGAUGAUGCC | 234 | 57.4 |  | 
